Data published in ChEMBL document CHEMBL1124260, “Synthesis and antitumor activity of quaternary ellipticine glycosides, a series of novel and highly active antitumor agents” (1988).

Tests used:
[1] = tested on: Mus musculus; assay: Number of survivors out of 6 ip implanted L1210 leukemia in mouse after ip administration of 10 mg/kg after 80 days; assay type: functional; details: route intraperitoneal
How it was run: (§1)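 Female BDF1 mice implanted ip with ascitic fluid holding 10^5 L1210 cells. Saline-dissolved drug given ip daily on days 1-5, starting 24 h after implant. Six mice per dose group, followed 80 days. Survivors/total counted at day 80; ILS % from mean survival time vs controls.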

[2] = tested on: Mus musculus; assay: Number of survivors out of 6 ip implanted L1210 leukemia in mouse after ip administration of 20 mg/kg after 80 days; assay type: functional; details: route intraperitoneal; how it was run: as §1
[3] = tested on: Mus musculus; assay: Number of survivors out of 6 ip implanted L1210 leukemia in mouse after ip administration of 40 mg/kg after 80 days; assay type: functional; details: route intraperitoneal; how it was run: as §1
[4] = tested on: Mus musculus; assay: Antitumor activity against ip implanted L1210 leukemia in mouse after ip administration of 1.25 mg/kg for 5 days expressed as increase in mean life span; assay type: functional; details: 120 h, route intraperitoneal
How it was run: (§2)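 Drug was dissolved in 0.9% NaCl, diluted just before use and given ip once daily for 5 consecutive days, starting 24 h after transplant. ILS % = mean survival time of treated vs control mice, observed for 80 days.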

[5] = tested on: Mus musculus; assay: Number of survivors out of 6 ip implanted P388 leukemia in mouse after ip administration of 10 mg/kg after 80 days; assay type: functional; details: route intraperitoneal
How it was run: (§3)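 P388 leukemia, 10^6 ascitic cells implanted ip in female BDF1 mice. Drug in saline given ip for 5 consecutive days from 24 h after transplant. Groups of six per dose level. Survivors/total recorded at the 80-day end of observation; ILS % from treated/control mean survival time.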

[6] = tested on: Mus musculus; assay: Number of survivors out of 6 ip implanted P388 leukemia in mouse after ip administration of 20 mg/kg after 80 days; assay type: functional; details: route intraperitoneal; how it was run: as §3
[7] = tested on: Mus musculus; assay: Number of survivors out of 6 ip implanted P388 leukemia in mouse after ip administration of 40 mg/kg after 80 days; assay type: functional; details: route intraperitoneal; how it was run: as §3
[8] = tested on: Mus musculus; assay: Number of survivors out of 6 ip implanted P388 leukemia in mouse after ip administration of 5 mg/kg after 80 days; assay type: functional; details: route intraperitoneal; how it was run: as §3
[9] = tested on: Mus musculus; assay: Antitumor activity against ip implanted L1210 leukemia in mouse after ip administration of 10 mg/kg for 5 days expressed as increase in mean life span; assay type: functional; details: route intraperitoneal; how it was run: as §2
[10] = tested on: Mus musculus; assay: Antitumor activity against ip implanted L1210 leukemia in mouse after ip administration of 20 mg/kg for 5 days expressed as increase in mean life span; assay type: functional; details: 120 h, route intraperitoneal; how it was run: as §2
[11] = tested on: Mus musculus; assay: Antitumor activity against ip implanted L1210 leukemia in mouse after ip administration of 30 mg/kg for 5 days expressed as increase in mean life span; assay type: functional; details: Mus musculus, L1210, ip, 120 h, route intraperitoneal; how it was run: as §2
[12] = tested on: Mus musculus; assay: Antitumor activity against ip implanted L1210 leukemia in mouse after ip administration of 40 mg/kg for 5 days expressed as increase in mean life span; assay type: functional; details: 120 h, route intraperitoneal; how it was run: as §2
[13] = tested on: Mus musculus; assay: Antitumor activity against ip implanted L1210 leukemia in mouse after ip administration of 5 mg/kg for 5 days expressed as increase in mean life span; assay type: functional; details: Mus musculus, L1210, ip, 120 h, route intraperitoneal; how it was run: as §2
[14] = tested on: Mus musculus; assay: Antitumor activity against ip implanted P388 leukemia in mouse after ip administration of 1.25 mg/kg for 5 days expressed as increase in mean life span; assay type: functional; details: 120 h, route intraperitoneal
How it was run: (§4)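 Saline-dissolved drug was given ip daily for 5 consecutive days, beginning 24 h post-transplant. ILS % was calculated from treated vs control mean survival time over an 80-day observation period.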

[15] = tested on: Mus musculus; assay: Antitumor activity against ip implanted P388 leukemia in mouse after ip administration of 10 mg/kg for 5 days expressed as increase in mean life span; assay type: functional; details: 120 h, route intraperitoneal; how it was run: as §4
[16] = tested on: Mus musculus; assay: Antitumor activity against ip implanted P388 leukemia in mouse after ip administration of 20 mg/kg for 5 days expressed as increase in mean life span; assay type: functional; details: 120 h, route intraperitoneal; how it was run: as §4
[17] = tested on: Mus musculus; assay: Antitumor activity against ip implanted P388 leukemia in mouse after ip administration of 40 mg/kg for 5 days expressed as increase in mean life span; assay type: functional; details: 120 h, route intraperitoneal; how it was run: as §4
[18] = tested on: Mus musculus; assay: Antitumor activity against ip implanted P388 leukemia in mouse after ip administration of 5 mg/kg for 5 days expressed as increase in mean life span; assay type: functional; details: 120 h, route intraperitoneal; how it was run: as §4
[19] = tested on: Mus musculus; assay: Number of survivors out of 6 ip implanted L1210 leukemia mouse, tested after 80 days at 30 mg/kg; assay type: functional; details: route intraperitoneal; how it was run: as §1
[20] = tested on: Mus musculus; assay: Inhibition of sc implanted syngeneic colon 38 carcinoma by ip administration at 20 mg/kg on 1, 3, 5, 7, 9 days measured as inhibition ratio; assay type: functional; details: route subcutaneous
How it was run: (§5)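 Tumor homogenate (70 mg) implanted into the axillary region of female BDF1 mice. Drug dissolved in 0.9% NaCl and diluted with saline just before use, then given ip on days 1, 3, 5, 7 and 9. Tumor length and width were measured by caliper on day 20 after inoculation and converted to estimated weight. Result reported as treated vs control tumor weight, T/C %.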

[21] = tested on: Mus musculus; assay: Inhibition of sc implanted syngeneic colon 38 carcinoma by ip administration at 30 mg/kg on 1, 3, 5, 7, 9 days measured as inhibition ratio; assay type: functional; details: route intraperitoneal; how it was run: as §5
[22] = tested on: Mus musculus; assay: Inhibition of sc implanted syngeneic colon 38 carcinoma by ip administration at 40 mg/kg on 1, 3, 5, 7, 9 days measured as inhibition ratio; assay type: functional; details: route subcutaneous; how it was run: as §5
[23] = tested on: Mus musculus; assay: Effect on ip implanted syngeneic B16 melanoma by ip administration of 20 mg/kg for 9 days measured as increase in mean life span; details: 216 h
[24] = tested on: Mus musculus; assay: Effect on ip implanted syngeneic B16 melanoma by ip administration for 9 days at 5 mg/kg was measured as increase in mean life span; details: 216 h
[25] = tested on: Mus musculus; assay: Effect on ip implanted syngeneic B16 melanoma by ip administration for 9 days at 10 mg/kg was measured as increase in mean life span; details: 216 h
[26] = tested on: Mus musculus; assay: Antitumor activity against ip implanted P388 leukemia in mouse after ip administration of 30 mg/kg for 5 days expressed as increase in mean life span; assay type: functional; details: 120 h, route intraperitoneal; how it was run: as §4
[27] = tested on: Mus musculus; assay: Antitumor activity against ip implanted syngeneic L1210 leukemia in mouse after ip administration of 60 mg/kg for 5 days expressed as increase in mean life span; assay type: functional; details: 120 h, route intraperitoneal; how it was run: as §2
[28] = tested on: Mus musculus; assay: Antitumor activity against ip implanted L1210 leukemia in mouse after iv administration of 8 mg/kg for 5 days expressed as increase in mean life span; details: 120 h
[29] = tested on: Mus musculus; assay: Antitumor activity against ip implanted P388 leukemia in mouse after iv administration of 32 mg/kg for 5 days expressed as increase in mean life span; details: 120 h
[30] = tested on: Mus musculus; assay: Antitumor activity against ip implanted L1210 leukemia in mouse after iv administration of 32 mg/kg for 5 days expressed as increase in mean life span; details: 120 h
[31] = tested on: Mus musculus; assay: Antitumor activity against ip implanted L1210 leukemia in mouse after iv administration of 16 mg/kg for 5 days expressed as increase in mean life span; details: 120 h

Row | SMILES | Cures [1] | Cures [2] | Cures [3] | ILS at 1.25 mg/kg [4] [%] | Cures [5] | Cures [6] | Cures [7] | ILS at 20 mg/kg [10] [%] | ILS at 30 mg/kg [11] [%] | ILS at 40 mg/kg [12] [%] | ILS at 5 mg/kg [13] [%] | ILS at 1.25 mg/kg [14] [%] | ILS at 10 mg/kg [15] [%] | ILS at 20 mg/kg [16] [%] | ILS at 40 mg/kg [17] [%] | ILS at 5 mg/kg [18] [%] | Cures [19] | T/C [20] [%] | T/C [21] [%] | T/C [22] [%] | also measured
1 | Cc1c2cc[n+]([C@@H]3OC[C@@H](O)[C@H](O)[C@@H]3O)cc2c(C)c2c1[nH]c1ccc(O)cc12.[Cl-] | 1 | 1 | 4 | 46 | 2 | 4 | 4 | > 249 | > 786 | > 668 | 68 | 87 | > 369 | > 585 | > 526 | > 212 | 5 | 37 | 18 | 5 | Cures [8]: 1; ILS at 10 mg/kg ([9]; Mus musculus, L1210, ip, 120 h): > 238%; ILS at 20 mg/kg [23]: 87%; ILS at 5 mg/kg [24]: 41%; ILS at 10 mg/kg [25]: 61%
2 | Cc1c2ccncc2c(C)c2c1[nH]c1ccc(O)cc12 |  |  |  |  |  |  |  |  |  |  |  |  |  |  |  |  |  |  |  |  | ILS at 30 mg/kg [26]: 91%; ILS at 60 mg/kg [27]: 79%
3 | Cc1c2cc[n+]([C@@H]3O[C@H](CO)[C@H](O)[C@@H]3O)cc2c(C)c2c1[nH]c1ccc(O)cc12.[Cl-] (stereo in doubt; 43a) | 2 | 3 | 1 | 46 | 2 | 4 | 2 | > 503 | > 967 | > 281 | 102 | 68 | > 332 | > 510 | > 220 | 158 | 6 | 61 | 19 | 8 | ILS ([9]; 10 mg/kg): >377%; ILS at 20 mg/kg [23]: 77%; ILS at 5 mg/kg [24]: 39%; ILS at 10 mg/kg [25]: 44%; ILS at 8 mg/kg [28]: 49%; ILS at 32 mg/kg [29]: 176%; ILS at 32 mg/kg [30]: 134%; ILS at 16 mg/kg [31]: 81%
